Rows were chosen to be rich in hits. Some 2.8% of all compounds tested hit in one or more screens of this group.
NPY Y1 blocker – NPY-Y1 receptor antagonists, primary screen, cell-based; Neuropeptide Y receptor type 1 (Homo sapiens), P25929; HEK293-CNG Y1 cells, membrane potential fluorescence; NPY at EC95, then isoproterenol; inhibition, % at 3.6 µM; hit rate 1% among 200,000;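 active = inhibition above the campaign mean inhibition of all tested compounds plus 3 SD, cut at about 20% in these data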;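 note: 0% = DMSO wells given NPY plus isoproterenol and 100% = isoproterenol alone without NPY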
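Material: HEK293 Y1/CNG channel cell line; also added: NPY (25 nM), isoproterenol (1 µM), Ro 20-1724 (25 µM); doses: one concentration, 3.6 µM, in 0.4% DMSO; schedule: compound incubation 1 h at room temperature, readout 45 min post-stimulation; technique: membrane potential fluorescence; measure: fluorescence ratio normalized to % inhibition between controls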
EP2 mod – EP2 receptor modulators, cAMP readout, primary screen, cell-based, HTRF cAMP, PGE2 stimulation; hit rate 0.83% among 260,000; AID 940, 2007; EP2-expressing cells, cAMP HTRF FRET, PGE2 co-stimulation; Prostaglandin E2 receptor EP2 subtype (Homo sapiens), P43116; induction, % at 25 µM;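 active = compounds whose cAMP rise, as percent of the full-agonist control response, exceeds 60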;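 note: rat C6 glioma line stably carrying human EP2 under a CMV promoter; the protocol text gives 20 µM as final concentration; 100% = response of wells given 1 µM PGE2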
NPY-Y1 PAM-ag – NPY-Y1 receptor potentiators or agonists, primary screen, cell-based | activation, % at 3.6 µM | hit rate 0.37% among 220,000 | NPY-Y1 expressing cells, potentiator/agonist activation | Neuropeptide Y receptor type 1 (Homo sapiens), P25929; in the data active = activation above about 33%, passing the limit was not always enough;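 note: cells stimulated with NPY at EC10 then isoproterenol at EC100; 0% = low agonist plus stimulus and 100% = saturating agonist plus stimulus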
NPY-Y2 antag – NPY-Y2 receptor antagonists, primary screen, cell-based. NPY-Y2 expressing cells, antagonist mode. inhibition, % at 2.7 µM. hit rate 0.99% among 140,000; in the data active = inhibition above about 17%;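 note: 0% = vehicle with agonist challenge and 100% = reference antagonist with challenge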
Target sequence (P49146 whole entry, looked up): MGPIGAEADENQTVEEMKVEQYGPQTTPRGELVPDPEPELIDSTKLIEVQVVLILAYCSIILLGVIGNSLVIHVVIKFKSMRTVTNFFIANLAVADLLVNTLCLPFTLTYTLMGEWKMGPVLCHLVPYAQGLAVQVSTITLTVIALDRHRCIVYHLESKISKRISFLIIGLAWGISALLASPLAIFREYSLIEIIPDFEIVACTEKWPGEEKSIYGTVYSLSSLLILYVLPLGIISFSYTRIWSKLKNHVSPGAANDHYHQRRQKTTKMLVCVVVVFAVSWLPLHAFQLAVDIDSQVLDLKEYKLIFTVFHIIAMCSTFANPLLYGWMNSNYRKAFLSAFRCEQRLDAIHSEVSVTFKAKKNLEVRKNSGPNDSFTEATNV
NPY2 pot ag – NPY-Y2 potentiators or agonists, primary screen, cell-based. AID 1359, 2008. hit rate 0.45% among 220,000. cells expressing NPY-Y2, potentiator/agonist read-out. activation, % at 3.6 µM. Neuropeptide Y receptor type 2 (Homo sapiens), P49146; in the data active = activation above about 27%;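 note: cells stimulated with NPY near EC25 plus isoproterenol at EC100; 0% = vehicle plus submaximal agonist and 100% = vehicle plus saturating agonist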
PGE2 EP2 inh – human EP2 receptor antagonists, primary screen, TR-FRET cAMP, C6 glioma cells; inhibition, % at 25 µM; AID 1422, 2008; C6 glioma cells expressing human EP2; cells stimulated with saturating PGE2; Prostaglandin E2 receptor EP2 subtype (Homo sapiens), P43116; hit rate 0.52% among 260,000;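 active = percent inhibition above 40 after rounding to a whole number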;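 note: rat C6 glioma host cells with rolipram phosphodiesterase inhibitor present; the protocol text gives 20 µM as final concentration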
* hit, by the source's call; x = no result shown.

SMILES | NPY Y1 blocker | EP2 mod | NPY-Y1 PAM-ag | NPY-Y2 antag | NPY2 pot ag | PGE2 EP2 inh
COc1ccc(-n2nnnc2SCC(=O)Nc2ccc3c(c2)OCCO3)cc1 | x | -56 | x | x | x | 8
CCC[N+](CC#Cc1ccccc1)(CCC)CC(=O)c1ccc(Cl)cc1 | 29* | 7 | 1 | 19* | 3 | 8
Cc1cccc(-n2c(SCC(N)=O)nc3c(c2=O)C2(CCCC2)Cc2ccccc2-3)c1 | -8 | 59 | 48* | -7 | 39* | 12
COc1ccc(/C=C/C(=O)NC(=S)Nc2ccc(S(=O)(=O)Nc3nc(C)cc(C)n3)cc2)cc1 | x | -119 | x | x | x | 26
CC(C)OC(=O)CNc1n[nH]c(=S)[nH]c1=O | 3 | -30 | -6 | x | -3 | 101*
CCOC(=O)c1c(C)oc2ccc(O)c(CN3CCCCC3)c12 | 27* | 18 | -32 | 22* | -10 | 4
CCc1ccc2nc(-c3ccc(F)cc3)nc(SCC(N)=O)c2c1 | x | 11 | x | x | x | 10
Cc1ccc(C)c(Cn2nnc3c(=O)[nH]c(C4CCCN(C(=O)C5CC5)C4)nc32)c1 (centres undefined) | x | 34 | x | x | x | 11
CCCC(c1nnnn1C(C)(C)CC)N(Cc1ccco1)Cc1cc2cc(C)c(C)cc2[nH]c1=O (centres undefined) | x | 66* | x | x | x | 31
CCCCN1C(=O)C2ON(c3ccccc3C)C(c3ccco3)C2C1=O (centres undefined) | 6 | 63* | -6 | 16 | -7 | 12
COC(=O)c1c(C)[nH]c(C(=O)CSc2nnnn2-c2ccccc2)c1C | 3 | -1 | -16 | 0 | 4 | x
COc1ccc(CNc2c(C(C)Cc3ccc4c(c3)OCO4)nc3cnccn23)cc1 (centres undefined) | x | -81 | x | x | x | 10
CCOC(=O)CSc1nnc(-c2ccc(S(=O)(=O)NCc3cccs3)cc2)o1 | -17 | x | 91* | 3 | 88* | 7
Nc1c(S(=O)(=O)O)cc(S(=O)(=O)O)c2ccc(N=Nc3ccccc3)c(O)c12 | x | 1 | x | x | x | 52*
COc1ccc(OCC(=O)Nc2ccccc2-c2ccccc2)cc1 | 8 | 15 | -48 | x | -38 | 3
CN(C)Cc1ccc(C(C)(C)C)cc1-c1cc(C(C)(C)C)ccc1CN(C)C | x | 9 | x | x | x | 51*
CCc1cc2ccc(OC)cc2nc1SCC(=O)NNC(=O)c1ccc(OC)cc1 | x | 62* | x | x | x | 13
CC(=O)N(CCC(Cc1ccccc1)c1ccc2c(c1)OCO2)Cc1ccc(Cl)cc1 (centres undefined) | 12 | 21 | -7 | 9 | -18 | 10
Cc1cc(-c2[nH]nc3c2C(c2ccsc2)C(C#N)=C(N)O3)c(C)s1 (centres undefined) | 154* | -8 | -61 | 149* | -7 | 14
CC1(C(=O)Nc2nnc(Cc3cccc(F)c3)s2)CCCO1 (centres undefined) | x | -16 | x | x | x | 4
CC1CCN(CC[S-])CC1.O.O.[Cl][Pt] | x | -45 | x | x | x | 97*
CCN(CC)C(=O)CN1CCCC(c2ncncc2-c2ccncc2)C1 (centres undefined) | x | -18 | x | x | x | x
CCOC(=O)C1=C(C)N(C)C(C)=C(C(=O)OCC)C1c1ccc(Cl)cc1 | 13 | 52 | -29 | 9 | -1 | 0
CCOc1cc(C2C(C(=O)c3ccco3)=C(O)C(=O)N2CCc2ccccc2)ccc1O (centres undefined) | 39* | 13 | -31 | 36* | -24 | 11
CCn1c(=N)n(CC(O)c2ccccc2)c2ccccc21 (centres undefined) | 0 | -15 | -25 | 3 | 3 | 22
CCCC(c1nnnn1C(C)(C)C)N(Cc1ccc(C)cc1)Cc1cc2cc(C)ccc2[nH]c1=O (centres undefined) | x | 22 | x | x | x | 6
CCOc1ccc(C2NC(=O)C(C#N)=C(S)N2c2ccccc2C)cc1OC (centres undefined) | x | -4 | x | x | x | 13
COc1ccc(CN(Cc2cc3cccc(C)c3[nH]c2=O)Cc2nnnn2C(C)(C)C)cc1 | x | 43 | x | x | x | 5
COC(=O)c1cc2sccc2n1Cc1ccc(C)cc1 | 5 | 64* | -29 | 8 | -11 | 4
Cc1cc(-c2cccs2)c2c(n1)sc1c(=O)[nH]c(=O)[nH]c12 | -3 | 31 | -17 | 0 | 11 | 47*

Assay outcomes from PubChem.
